{"source": "ChEMBL document CHEMBL4819068", "about": "“Novel potent bifunctional carboxylesterase inhibitors based on a polyfluoroalkyl-2-imino-1,3-dione scaffold” (Eur J Med Chem, 2021)", "key": {"[1]": {"test": "Antioxidant activity assessed as trolox equivalent of ABTS radical cation scavenging activity incubated for 24 hrs by UV-Vis spectrophotometric analysis", "type": "functional"}, "Liver carboxylesterase [2]": {"biological_target": "T1, Liver carboxylesterase (Sus scrofa, UniProt Q29550)", "T1 sequence (Q29550 whole entry)": "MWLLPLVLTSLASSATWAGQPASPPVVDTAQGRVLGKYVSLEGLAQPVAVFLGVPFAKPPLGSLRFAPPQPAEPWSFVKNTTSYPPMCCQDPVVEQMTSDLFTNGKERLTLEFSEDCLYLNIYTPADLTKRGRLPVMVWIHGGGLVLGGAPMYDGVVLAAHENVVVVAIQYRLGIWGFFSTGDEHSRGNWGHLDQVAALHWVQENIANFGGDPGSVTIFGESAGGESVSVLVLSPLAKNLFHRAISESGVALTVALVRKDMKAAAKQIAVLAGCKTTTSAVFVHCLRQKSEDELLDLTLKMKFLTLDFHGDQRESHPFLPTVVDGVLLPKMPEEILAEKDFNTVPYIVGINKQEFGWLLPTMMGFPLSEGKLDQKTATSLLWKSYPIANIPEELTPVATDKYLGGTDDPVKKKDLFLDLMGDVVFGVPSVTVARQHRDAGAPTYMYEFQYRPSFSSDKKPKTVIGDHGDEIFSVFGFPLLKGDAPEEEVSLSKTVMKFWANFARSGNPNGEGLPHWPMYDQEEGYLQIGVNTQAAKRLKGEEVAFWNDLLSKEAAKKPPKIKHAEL", "test": "Inhibition of porcine liver carboxylesterase using 4-NPA as substrate preincubated for 10 mins followed by substrate addition by spectrophotometric analysis", "type": "tissue-based", "in_short": "(§1)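 Porcine liver CES, 0.02 unit/mL, in 0.1 M K/Na phosphate pH 8.0, 25 °C; compound in DMSO (2% v/v final) preincubated 10 min, then 1 mM 4-nitrophenyl acetate; 4-nitrophenol read at 405 nm, enzyme-free blanks. Screening at 20 μM in three separate experiments; IC50 from eight concentrations between 10^-12 and 10^-4 M, residual activity relative to inhibitor-free control.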"}, "Liver carboxylesterase 1": {"biological_target": "T2, Liver carboxylesterase 1 (Homo sapiens, UniProt P23141)", "T2 sequence (P23141 whole entry)": "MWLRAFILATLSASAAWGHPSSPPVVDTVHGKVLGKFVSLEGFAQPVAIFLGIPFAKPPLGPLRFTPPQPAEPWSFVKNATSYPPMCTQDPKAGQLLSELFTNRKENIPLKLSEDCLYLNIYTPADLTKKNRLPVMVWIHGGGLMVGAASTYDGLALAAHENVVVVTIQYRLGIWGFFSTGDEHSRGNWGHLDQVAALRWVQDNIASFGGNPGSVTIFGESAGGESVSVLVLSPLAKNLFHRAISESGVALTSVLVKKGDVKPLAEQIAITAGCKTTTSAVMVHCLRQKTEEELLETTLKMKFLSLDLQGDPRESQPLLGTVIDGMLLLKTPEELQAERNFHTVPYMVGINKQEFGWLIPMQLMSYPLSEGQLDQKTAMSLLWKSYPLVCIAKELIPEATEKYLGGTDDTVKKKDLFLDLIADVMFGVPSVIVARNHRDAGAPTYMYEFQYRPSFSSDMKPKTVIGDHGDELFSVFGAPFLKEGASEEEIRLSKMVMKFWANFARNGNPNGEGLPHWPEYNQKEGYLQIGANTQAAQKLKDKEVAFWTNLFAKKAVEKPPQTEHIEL", "test": "Inhibition of human recombinant CES1 expressed in baculovirus infected BTI insect cells using 4-NPA as substrate by spectrophotometric analysis", "in_short": "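Recombinant hCES1 (baculovirus/BTI insect cells), 0.02 unit/mL, in 0.1 M K/Na phosphate pH 7.4, 25 °C; compound (DMSO, 2% v/v final) preincubated 10 min, then 1 mM 4-nitrophenyl acetate added; 4-nitrophenol release read at 405 nm against enzyme-free blank. IC50 from eight concentrations (10^-12–10^-4 M) relative to inhibitor-free control.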"}, "Liver carboxylesterase [3]": {"biological_target": "T1, Liver carboxylesterase", "test": "Non-competitive inhibition of porcine liver carboxylesterase by double reciprocal Lineweaver-Burk plot analysis", "type": "tissue-based", "conditions": "pig", "in_short": "(§2)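 Porcine liver CES residual activity measured with 3 increasing inhibitor concentrations and 5–6 decreasing 4-nitrophenyl acetate concentrations after 10 min preincubation at 25 °C; parallel inhibitor-free controls. Initial velocities plotted as Lineweaver–Burk double-reciprocal plots to derive mechanism and steady-state inhibition constants; each experiment in triplicate.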"}, "[4]": {"biological_target": "Cholinesterase (Equus caballus) (UniProt P81908)", "sequence (P81908 whole entry)": "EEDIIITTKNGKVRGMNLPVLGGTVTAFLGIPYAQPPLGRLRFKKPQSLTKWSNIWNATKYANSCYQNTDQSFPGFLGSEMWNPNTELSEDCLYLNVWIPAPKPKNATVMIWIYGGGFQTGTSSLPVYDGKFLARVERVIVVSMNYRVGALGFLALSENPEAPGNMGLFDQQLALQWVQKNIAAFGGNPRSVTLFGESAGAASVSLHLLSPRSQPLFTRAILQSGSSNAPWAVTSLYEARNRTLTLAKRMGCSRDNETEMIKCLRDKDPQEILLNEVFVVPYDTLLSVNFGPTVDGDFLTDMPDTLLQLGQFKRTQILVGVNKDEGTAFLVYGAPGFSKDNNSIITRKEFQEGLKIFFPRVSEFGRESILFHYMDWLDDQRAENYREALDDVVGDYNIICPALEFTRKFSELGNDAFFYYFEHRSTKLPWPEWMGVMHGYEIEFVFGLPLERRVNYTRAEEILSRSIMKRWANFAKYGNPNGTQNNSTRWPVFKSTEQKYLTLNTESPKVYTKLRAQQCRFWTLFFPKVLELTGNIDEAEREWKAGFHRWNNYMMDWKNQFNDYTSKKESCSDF", "test": "Non-competitive inhibition of equine serum BuChE by double reciprocal Lineweaver-Burk plot analysis", "in_short": "(§3)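 Residual activity measured with 3 increasing inhibitor concentrations and 5–6 decreasing substrate concentrations (ATCh for AChE, BTCh for BChE), DTNB read-out, 0.1 M K/Na phosphate pH 7.5, 25 °C; 10 min enzyme–inhibitor preincubation before substrate; no-inhibitor parallel control; triplicate; mechanism from Lineweaver-Burk plots.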"}, "Acetylcholinesterase [5]": {"biological_target": "T3, Acetylcholinesterase (Homo sapiens, UniProt P22303)", "T3 sequence (P22303 whole entry)": "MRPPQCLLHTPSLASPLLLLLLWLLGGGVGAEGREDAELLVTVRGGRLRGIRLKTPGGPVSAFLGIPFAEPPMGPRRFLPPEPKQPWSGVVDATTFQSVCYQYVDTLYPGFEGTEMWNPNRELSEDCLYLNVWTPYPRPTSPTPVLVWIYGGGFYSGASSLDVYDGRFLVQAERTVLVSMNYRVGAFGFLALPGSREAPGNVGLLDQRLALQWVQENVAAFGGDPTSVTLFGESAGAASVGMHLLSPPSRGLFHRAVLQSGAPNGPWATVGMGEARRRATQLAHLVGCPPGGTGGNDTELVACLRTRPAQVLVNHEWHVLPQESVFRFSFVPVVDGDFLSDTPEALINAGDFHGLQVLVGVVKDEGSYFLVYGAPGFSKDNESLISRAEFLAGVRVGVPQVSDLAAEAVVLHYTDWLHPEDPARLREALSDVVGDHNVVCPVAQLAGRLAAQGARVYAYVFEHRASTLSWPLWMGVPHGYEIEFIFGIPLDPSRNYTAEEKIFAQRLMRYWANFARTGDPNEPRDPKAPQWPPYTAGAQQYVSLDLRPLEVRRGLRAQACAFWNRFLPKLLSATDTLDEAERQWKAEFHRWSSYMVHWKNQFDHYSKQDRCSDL", "test": "Non-competitive inhibition of human erythrocyte AChE by double reciprocal Lineweaver-Burk plot analysis", "in_short": "as §3"}, "[6]": {"test": "Antioxidant activity assessed as decrease in ABTS radical cation scavenging activity incubated for 24 hrs by UV-Vis spectrophotometric analysis", "type": "functional"}, "Acetylcholinesterase [7]": {"biological_target": "T3, Acetylcholinesterase", "test": "Competitive inhibition of human erythrocyte AChE by double reciprocal Lineweaver-Burk plot analysis", "in_short": "as §3"}, "Cholinesterase [8]": {"biological_target": "T4, Cholinesterase (Equus caballus, UniProt P81908)", "T4 sequence (P81908 whole entry)": "as the sequence (P81908 whole entry) above", "test": "Competitive inhibition of equine serum BuChE by double reciprocal Lineweaver-Burk plot analysis", "in_short": "as §3"}, "Acetylcholinesterase [9]": {"biological_target": "T3, Acetylcholinesterase", "test": "Inhibition of human erythrocyte AChE using acetylthiocholine iodide as substrate preincubated for 10 mins followed by substrate addition by Ellman's method"}, "Liver carboxylesterase [10]": {"biological_target": "T1, Liver carboxylesterase", "test": "Competitive inhibition of porcine liver carboxylesterase by double reciprocal Lineweaver-Burk plot analysis", "type": "tissue-based", "in_short": "as §2"}, "Cholinesterase [11]": {"biological_target": "T4, Cholinesterase", "test": "Inhibition of equine serum BuChE using […] as substrate preincubated for 10 mins followed by substrate addition by Ellman's method"}, "[12]": {"test": "Acute toxicity in ip dosed CD-1 mouse observed for 14 days", "type": "organism-based", "conditions": "in vivo, time 14 day", "in_short": "(§4)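 CD-1 mice given compound intraperitoneally in 2% (w/v) starch mucilage, three animals per dose group; lethality observed over 14 days; procedure based on OECD recommendations.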"}, "[13]": {"test": "Cytotoxicity against human FetMSC cells assessed as reduction in cell viability after 72 hrs by MTT assay", "type": "cell-based", "in_short": "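Human fetal MSC (bone-marrow fibroblast-like, nonimmortalized; ≤10–15 passages) grown in F12/DMEM with 10% FBS, 3 mM L-glutamine, penicillin/streptomycin. Seeded at 6×10^3 cells/well; after 24 h, medium replaced with compound at 100, 250, 500 μM for 72 h; controls 0.1% DMSO. MTT 0.5 mg/ml for 4 h, formazan dissolved in DMSO, read at 570 nm; control = 100%.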"}, "[14]": {"test": "Acute toxicity in CD-1 mouse assessed as effect on mouse death at 900 mg/kg, ip measured after 14 days", "type": "organism-based", "conditions": "in vivo, 336 h, time 14 day", "in_short": "as §4"}, "[15]": {"biological_target": "Cholinesterase (Equus caballus) (UniProt P81908)", "test": "Inhibition of equine serum BuChE at 20 uM using […] as substrate preincubated for 10 mins followed by substrate addition by Ellman's method relative to control", "in_short": "(§5)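 Single-point screen at 20 μM in 0.1 M K/Na phosphate pH 7.5, 25 °C; 0.02 unit/mL enzyme, 1 mM ATCh (AChE) or BTCh (BChE), 0.33 mM DTNB; 2% DMSO final; 10 min preincubation then substrate; activity relative to inhibitor-free control; three separate experiments.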"}, "Liver carboxylesterase [16]": {"biological_target": "T1, Liver carboxylesterase", "test": "Inhibition of porcine liver carboxylesterase at 20 uM using 4-NPA as substrate preincubated for 10 mins followed by substrate addition by spectrophotometric analysis relative to control", "type": "tissue-based", "conditions": "pig, probe 4-NPA", "in_short": "as §1"}, "Acetylcholinesterase [17]": {"biological_target": "T3, Acetylcholinesterase", "test": "Inhibition of human erythrocyte AChE at 20 uM using acetylthiocholine iodide as substrate preincubated for 10 mins followed by substrate addition by Ellman's method relative to control", "in_short": "as §5"}, "[18]": {"test": "Acute toxicity in CD-1 mouse assessed as effect on mouse death at 600 mg/kg, ip measured after 14 days", "type": "organism-based", "conditions": "in vivo, 336 h, time 14 day", "in_short": "as §4"}}, "note": "pIC50, pKi: −log10 of the molar value. Calls of active or inactive are those of the source. The rule behind the calls is not given here.", "data": [{"smiles": "COC(=O)/C(=N\\Nc1ccc(C)cc1)C(=O)C(F)(F)F", "values": [{"measurement": "Activity", "setting": "[1]", "result": 0.98}, {"measurement": "pIC50", "setting": "Liver carboxylesterase [2]", "result": 7.56}, {"measurement": "pIC50", "setting": "Liver carboxylesterase 1", "result": 7.79}, {"measurement": "alphaKi", "setting": "Liver carboxylesterase [3]", "result": 82.2, "unit": "nM"}, {"measurement": "alphaKi", "setting": "[4]", "result": 72.7, "unit": "µM"}, {"measurement": "alphaKi", "setting": "Acetylcholinesterase [5]", "result": 139, "unit": "µM"}, {"measurement": "pIC50", "setting": "[6]", "result": 4.67}, {"measurement": "pKi", "setting": "Acetylcholinesterase [7]", "result": 5.00}, {"measurement": "pKi", "setting": "Cholinesterase [8]", "result": 4.53}, {"measurement": "pIC50", "setting": "Acetylcholinesterase [9]", "result": 4.55}, {"measurement": "pKi", "setting": "Liver carboxylesterase [10]", "result": 7.85}, {"measurement": "pIC50", "setting": "Cholinesterase [11]", "result": 4.48}]}, {"smiles": "CCOC(=O)/C(=N\\Nc1cccc(C)c1)C(=O)C(F)(F)F", "values": [{"measurement": "Activity", "setting": "[1]", "result": 0.85}, {"measurement": "LD50 at 336 h", "setting": "[12]", "result": 300, "unit": "mg/kg"}, {"measurement": "pIC50", "setting": "Liver carboxylesterase [2]", "result": 8.14}, {"measurement": "pIC50", "setting": "Liver carboxylesterase 1", "result": 8.29}, {"measurement": "pIC50", "setting": "[6]", "result": 4.60}, {"measurement": "pIC50", "setting": "Acetylcholinesterase [9]", "result": 4.52}, {"measurement": "pIC50", "setting": "[13]", "result": "< 3.30"}, {"measurement": "pIC50", "setting": "Cholinesterase [11]", "result": 4.42}]}, {"smiles": "CCOC(=O)/C(=N\\Nc1ccc(C)cc1)C(=O)C(F)(F)F", "values": [{"measurement": "Activity", "setting": "[1]", "result": 0.95}, {"measurement": "LD50 at 336 h", "setting": "[12]", "result": 900, "unit": "mg/kg"}, {"measurement": "pIC50", "setting": "Liver carboxylesterase [2]", "result": 8.13}, {"measurement": "pIC50", "setting": "Liver carboxylesterase 1", "result": 8.53}, {"measurement": "Activity", "setting": "[14]", "result": "Non-Toxic"}, {"measurement": "pIC50", "setting": "[6]", "result": 4.67}, {"measurement": "pIC50", "setting": "Acetylcholinesterase [9]", "result": 5.14}, {"measurement": "pIC50", "setting": "[13]", "result": "< 3.30"}, {"measurement": "pIC50", "setting": "Cholinesterase [11]", "result": 5.08}]}, {"smiles": "CCOC(=O)/C(=N\\Nc1ccc(C)cc1)C(C)=O", "values": [{"measurement": "Activity", "setting": "[1]", "result": 0.38}, {"measurement": "inhibition", "setting": "[15]", "result": "inactive"}, {"measurement": "inhibition at 20 µM", "setting": "Liver carboxylesterase [16]", "result": 12.1, "unit": "%"}, {"measurement": "inhibition", "setting": "Acetylcholinesterase [17]", "result": 6.8, "unit": "%"}, {"measurement": "pIC50", "setting": "[6]", "result": 4.28}]}, {"smiles": "CCOC(=O)/C(=N\\Nc1ccc(Br)cc1)C(=O)C(F)(F)F", "values": [{"measurement": "Activity", "setting": "[1]", "result": 0.53}, {"measurement": "LD50 at 336 h", "setting": "[12]", "result": 300, "unit": "mg/kg"}, {"measurement": "pIC50", "setting": "Liver carboxylesterase [2]", "result": 8.29}, {"measurement": "pIC50", "setting": "Liver carboxylesterase 1", "result": 7.81}, {"measurement": "pIC50", "setting": "[6]", "result": 4.44}, {"measurement": "pIC50", "setting": "Acetylcholinesterase [9]", "result": 5.87}, {"measurement": "pIC50", "setting": "[13]", "result": "< 3.30"}, {"measurement": "pIC50", "setting": "Cholinesterase [11]", "result": 5.69}]}, {"smiles": "CCOC(=O)/C(=N\\Nc1ccccc1)C(=O)C(F)(F)F", "values": [{"measurement": "Activity", "setting": "[1]", "result": 0.8}, {"measurement": "LD50 at 336 h", "setting": "[12]", "result": 600, "unit": "mg/kg"}, {"measurement": "pIC50", "setting": "Liver carboxylesterase [2]", "result": 8.21}, {"measurement": "pIC50", "setting": "Liver carboxylesterase 1", "result": 8.21}, {"measurement": "Activity", "setting": "[18]", "result": "Non-Toxic"}, {"measurement": "pIC50", "setting": "[6]", "result": 4.57}, {"measurement": "pIC50", "setting": "Acetylcholinesterase [9]", "result": 5.49}, {"measurement": "pIC50", "setting": "[13]", "result": "< 3.30"}, {"measurement": "pIC50", "setting": "Cholinesterase [11]", "result": 5.07}]}]}
